Data published in ChEMBL document CHEMBL2046273, “3-Hydroxy-1H-quinazoline-2,4-dione derivatives as new antagonists at ionotropic glutamate receptors: molecular modeling and pharmacological studies” (Eur J Med Chem, 2012).
Calls of active or inactive are those of the source. The rule behind the calls is not given here.

Tests used:
Rattus norvegicus [1] = species: Rattus norvegicus; assay: Displacement of [3H]kainate from kainate receptor in rat cortical membrane at 100 uM; type: cell membranes
Outline: (§1)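 Rat cortical membranes, test compound at 100 µM single concentration. Diluted in buffer from a 1 mM stock in 50% DMSO. Result given as percent inhibition of specific radioligand binding. Determinations were done in triplicate, 3–4 separate experiments.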

[2] = target: Glutamate NMDA receptor (Rattus norvegicus) (UniProt P35439+Q00959+Q00960+Q00961+Q62645+Q8VHN2+Q9R1M7); assay: Displacement of [3H]glycine from NMDA receptor in rat cortical synaptical membrane at 100 uM; type: cell membranes; outline: as §1
[3] = Displacement of [3H]AMPA from AMPA receptor in rat cortical synaptical membrane; type: cell membranes
Glutamate NMDA receptor = assay: Displacement of [3H]glycine from NMDA receptor in rat cortical synaptical membrane; type: cell membranes
[4] = Displacement of [3H]kainate from high affinity kainate receptor in rat cortical membrane; type: cell membranes
Rattus norvegicus [5] = species: Rattus norvegicus; assay: Displacement of [3H]AMPA from AMPA receptor in rat cortical synaptical membrane at 100 uM; type: cell membranes; outline: as §1
[6] = Antagonist activity at NMDA receptor in mouse cortical wedge assessed as inhibition of NMDA-induced membrane depolarization by electrophysiological assay; type: functional
[7] = Antagonist activity at AMPA receptor in mouse cortical wedge assessed as inhibition of S-AMPA-induced membrane depolarization by electrophysiological assay; type: functional
[8] = (§2) Neuroprotective activity in organotypic Wistar rat hippocampal CA1 region slices assessed as protection from oxygen-deprivation-induced neuronal damage at 1 uM dosed during 30 mins insult and subsequent 24 hrs recovery period by propidium iodide staining-based fluorescence analysis (reference value: 57 +/- 8%); type: functional
Mus musculus [9] = assay: Anticonvulsant activity in Swiss albino mouse assessed as protection from PTZ-induced seizures at 30 mg/kg, po administered 30 mins before PTZ challenge measured after 30 mins; type: functional
Outline: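 Male Swiss albino mice (23–30 g), housed 15 per cage, 23 ± 1 °C, 12 h light/dark. Test drug dispersed in 1% sodium carboxymethylcellulose and given orally in 10 ml/kg. PTZ given 90 mg/kg s.c. 30 min later. Clonic generalized convulsions scored over 30 min, expressed as % protection.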

[10] = as §2, with “at 30” for “at 1”; type: functional
Mus musculus [11] = species: Mus musculus; assay: Antagonist activity at NMDA receptor in mouse cortical wedge assessed as inhibition of NMDA-induced membrane depolarization at 10 uM by electrophysiological assay; type: functional
Outline: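 Mouse cortical wedge preparation; antagonism measured as inhibition of depolarization evoked by NMDA, with test compound at 10 µM.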

[12] = Antagonist activity at kainate receptor in Wistar rat acute hippocampal CA1 region slices assessed as reduction in field excitatory postsynaptic potential amplitude at basal conditions at 5 uM by electrophysiological analysis; type: functional; conditions: Hippocampus
[13] = Antagonist activity at kainate receptor in Wistar rat acute hippocampal CA1 region slices assessed as reduction in field excitatory postsynaptic potential amplitude at basal conditions at 1 uM by electrophysiological analysis; type: functional; conditions: Hippocampus
Hippocampus [14] = assay: Neuroprotective activity in Wistar rat acute hippocampal CA1 region assessed as protection from oxygen glucose deprivation-induced anoxia depolarization at 1 uM administered 15 mins before and during 7 mins oxygen-deprivation challenge; type: functional, tissue-based
Outline: (§3)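 Acute rat hippocampal slices superfused with aCSF, compound in DMSO (final under 0.001%). Applied 15 min before and during 7-min OGD. Anoxic depolarization recorded in CA1 as negative DC voltage shift, with loss of fepsp followed on reperfusion with oxygenated glucose-containing aCSF. n = 3 (1 µM) or 6 (5 µM).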

Hippocampus [15] = assay: Neuroprotective activity in Wistar rat acute hippocampal CA1 region slices assessed as protection from oxygen glucose deprivation-induced anoxic depolarization at 5 uM administered 15 mins before and during 7 mins oxygen glucose deprivation challenge; type: functional; outline: as §3
[16] = Antagonist activity at kainate receptor in Wistar rat acute hippocampal CA1 region slices assessed as reduction of kainate-induced field excitatory postsynaptic potential suppression at 1 uM by electrophysiological analysis relative to untreated pre-drug level (reference value: 52.1 +/- 15.3%); type: functional, Hippocampus; parameters: scale not given: the % may be the effect or the level left
Hippocampus [17] = assay: Neuroprotective activity in Wistar rat hippocampal CA1 region assessed as change in field excitatory postsynaptic potential at basal conditions at 1 to 5 uM by electrophysiological analysis; type: functional, tissue-based

Imax [2]	Ki [3]	Ki (Glutamate NMDA receptor)	IC50 [4]	IC50 [7]	Compound	further results
21%	20 µM	–	–	–	COn1c(=O)[nH]c2cc(C(F)(F)F)c(-n3cnnc3)cc2c1=O	Imax (Rattus norvegicus [1]): 0%
–	6.1 µM	6.1 µM	32 µM	–	Nc1cc2c(=O)n(O)c(=O)[nH]c2cc1C(F)(F)F	–
10%	–	–	25 µM	–	O=C(O)c1ccccc1C(=O)Nc1cc2c(=O)n(O)c(=O)[nH]c2cc1C(F)(F)F	Imax (Rattus norvegicus [5]): 8%
–	–	0.08 µM	–	52 µM	O=C(O)c1cc(O)c2c(Cl)cc(Cl)cc2n1	Imax (Rattus norvegicus [1]): 8%; IC50 [6]: 4.7 µM; Imax (Rattus norvegicus [5]): 5%
–	0.46 µM	5.1 µM	17.3 µM	2.9 µM	O=C(O)c1ccn(-c2cc3c(=O)n(O)c(=O)[nH]c3cc2C(F)(F)F)c1	IC50 [6]: > 50 µM
–	–	6.5 µM	–	–	O=c1[nH]c2cc(C(F)(F)F)c(-n3cnnc3)cc2c(=O)n1O	Activity [8]: 29%; Activity (Mus musculus [9]): 65.5%
3%	0.07 µM	–	7 µM	0.2 µM	NS(=O)(=O)c1cccc2c1c([N+](=O)[O-])cc1nc(O)c(O)nc12 [NBQX]	Activity [10]: 20%; inhibition (Mus musculus [11]): inactive
–	1.3 µM	1.1 µM	19.1 µM	–	O=c1[nH]c2cc(Cl)c([N+](=O)[O-])cc2c(=O)n1O	–
–	4.8 µM	0.85 µM	37.6 µM	–	O=c1[nH]c2cc(C(F)(F)F)ccc2c(=O)n1O	–
–	0.26 µM	1.3 µM	7 µM	–	O=c1[nH]c2cc(C(F)(F)F)c([N+](=O)[O-])cc2c(=O)n1O	–
–	0.72 µM	0.8 µM	4.2 µM	1.5 µM	O=Cc1ccn(-c2cc3c(=O)n(O)c(=O)[nH]c3cc2C(F)(F)F)c1	IC50 [6]: 7 µM
32%	126 µM	–	–	–	O=c1[nH]c2cc(C(F)(F)F)c(-n3cccc3)cc2c(=O)n1O	Imax (Rattus norvegicus [1]): 10%
–	–	–	–	–	O=C(O)c1ccccc1C(=O)Nc1cc2c(=O)n(O)c(=O)[nH]c2cc1Cl	inhibition at 5 µM [12]: 39.6%; inhibition at 1 µM [13]: 19.2%; Activity (Hippocampus [14]): inactive; Activity (Hippocampus [15]): 92.2%; Activity [16]: 85.8%; Activity (Hippocampus [17]): Active
